Data: ChEMBL document CHEMBL1123814, “Synthesis and beta-lactamase inhibitory properties of 2 beta-[(1,2,3-triazol-1-yl)methyl]-2 alpha-methylpenam-3 alpha-carboxylic acid 1,1-dioxide and related triazolyl derivatives” (J Med Chem, 1987)
≈ marks a conversion by molar mass, not a printed value.

Tests used:
Beta-lactamase OXA-1 = Beta-lactamase OXA-1 (Escherichia coli, UniProt P13661); experiment: Inhibitory activity against Beta-lactamase type OXA1 (penicillinase) from Escherichia coli OXA1 using ampicillin (40 uM) as a substrate
Method in brief: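 Isolated β-lactamase tested by microiodometric assay, measuring substrate hydrolysis. Ampicillin substrate at 40 μM. Value reported as the 50% inhibitory concentration.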

[1] = Inhibitory activity against cephalosporinase from Proteus morganii TH-64 using cephalothin (40 uM) as a substrate; […]; design: species or system Morganella morganii
Method in brief: (§1)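 Isolated β-lactamase (cephalosporinase) was inhibited in a microiodometric assay. Substrate concentration was 40 μM, and the 50% inhibitory concentration (M) was determined.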

[2] = Inhibitory activity against cephalosporinase from Proteus vulgaris TH-147 using cephalexin (40 uM) as a substrate; method in brief: as §1
Escherichia coli [3] = experiment: Growth inhibition against Beta lactamase producing bacteria, Escherichia coli (TH-13) was determined for the compound in the combination with Ampicillin; format: functional
Method in brief: (§2)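 Bacteria (β-lactamase producers) were grown in Mueller Hinton broth and diluted to 10⁷ cfu/mL. They were inoculated into the same medium containing ampicillin plus triazole and incubated at 37 °C for 20 h. The MIC was the lowest concentration leaving the medium free of turbidity.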

Escherichia coli [4] = experiment: Growth inhibition against Beta lactamase producing bacteria, Escherichia coli (TH-397) was determined for the compound in the combination with Ampicillin; format: functional; method in brief: as §2
Proteus mirabilis [5] = experiment: Growth inhibition against Beta lactamase producing bacteria, Proteus mirabilis (121K) was determined for the compound in the combination with Ampicillin; format: functional; method in brief: as §2
Proteus vulgaris [6] = experiment: Growth inhibition against Beta lactamase producing bacteria, Proteus vulgaris (IID OX-19)was determined for the compound in the combination with Ampicillin; format: functional; method in brief: as §2
Serratia marcescens [7] = experiment: Growth inhibition against Beta lactamase producing bacteria, Serratia marcescens was determined for the compound in the combination with Ampicillin; format: functional; method in brief: as §2
Staphylococcus aureus [8] = experiment: Growth inhibition against Beta lactamase producing bacteria, Staphylococcus aureus (ATCC90124) was determined for the compound in the combination with Ampicillin; format: functional; method in brief: as §2
Staphylococcus aureus [9] = experiment: Growth inhibition against Beta lactamase producing bacteria, Staphylococcus aureus (S-54K) was determined for the compound in the combination with Ampicillin; format: functional; method in brief: as §2
Escherichia coli [10] = experiment: Minimum inhibitory concentration against 30 strains of Escherichia coli; format: functional
Escherichia coli [11] = experiment: Minimum inhibitory concentration of Ampicillin required for growth inhibition of Beta lactamase producing bacteria Clinically isolated Escherichia coli (TH-13); format: functional
Method in brief: (§3)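 The inoculum was 10⁷ cfu/mL, incubated at 37 °C for 20 h. The MIC was the lowest concentration that left the medium free of turbidity.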

Escherichia coli [12] = experiment: Minimum inhibitory concentration of Ampicillin required for growth inhibition of Beta lactamase producing bacteria Clinically isolated Escherichia coli (TH-397); format: functional
Method in brief: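 Broth microdilution in Mueller Hinton broth. Ampicillin was tested with the triazole fixed at 10 µg/mL against a β-lactamase-producing clinical isolate, with an inoculum of 10⁷ cfu/mL. Plates were incubated at 37 °C for 20 h. The MIC was the lowest concentration that left the medium free of turbidity.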

Proteus mirabilis [13] = experiment: Minimum inhibitory concentration of Ampicillin required for growth inhibition of Beta lactamase producing bacteria Proteus mirabilis (121K); format: functional
Method in brief: (§4)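 Micro broth dilution MIC of ampicillin tested on its own. β-Lactamase-producing bacteria were grown in Mueller Hinton broth and inoculated at 10⁷ cfu/mL into medium containing ampicillin.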

Proteus vulgaris [14] = experiment: Minimum inhibitory concentration of Ampicillin required for growth inhibition of Beta lactamase producing bacteria Proteus vulgaris (IID OX-19); format: functional; method in brief: as §4
Serratia marcescens [15] = experiment: Minimum inhibitory concentration of Ampicillin required for growth inhibition of Beta lactamase producing bacteria Serratia marcescens; format: functional; method in brief: as §4
Staphylococcus aureus [16] = experiment: Minimum inhibitory concentration of Ampicillin required for growth inhibition of Beta lactamase producing bacteria Staphylococcus aureus (S-54K); format: functional; method in brief: as §3
Staphylococcus aureus [17] = experiment: Minimum inhibitory concentration of Ampicillin required for growth inhibition of Beta lactamase producing bacteria Staphylococcus aureus (ATCC90124); format: functional; method in brief: as §3
[18] = Inhibitory activity against cephalosporinase from Proteus morganii TH-64 using cephalothin (40 uM) as a substrate; design: species or system Morganella morganii
Method in brief: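 Isolated β-lactamases were tested by the microiodometric assay, with each line's substrate at 40 μM.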

Chain of Beta-lactamase OXA-1 (P13661 whole entry): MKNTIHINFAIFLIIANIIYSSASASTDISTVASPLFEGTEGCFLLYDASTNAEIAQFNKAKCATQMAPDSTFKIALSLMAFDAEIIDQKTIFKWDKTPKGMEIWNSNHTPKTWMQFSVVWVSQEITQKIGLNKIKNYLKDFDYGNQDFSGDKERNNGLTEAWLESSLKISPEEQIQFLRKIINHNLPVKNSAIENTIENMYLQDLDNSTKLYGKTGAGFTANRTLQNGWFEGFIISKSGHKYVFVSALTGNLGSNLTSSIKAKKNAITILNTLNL

O=C(O)[C@H]1/C(=C/CO)O[C@@H]2CC(=O)N21 [CLAVULANIC ACID]
IC50 (Beta-lactamase OXA-1): 3200 nM | IC50 [1]: Not Active | IC50 [2]: 160 nM

CC1(C)S[C@@H]2[C@H](NC(=O)C(N)c3ccccc3)C(=O)N2[C@H]1C(=O)O.COC(=O)c1cn(C[C@@]2(C)[C@H](C(=O)[O-])C3C(=O)CC3S2(=O)=O)nn1.[Na+] (stereo not given in full)
MIC (Escherichia coli [3]): 3.13 µg/mL | MIC (Escherichia coli [4]): 3.13 µg/mL | MIC (Proteus mirabilis [5]): 0.78 µg/mL | MIC (Proteus vulgaris [6]): 0.39 µg/mL | MIC (Serratia marcescens [7]): 12.5 µg/mL | MIC (Staphylococcus aureus [8]): 0.2 µg/mL | MIC (Staphylococcus aureus [9]): 0.2 µg/mL

CCN1CCN(C(=O)N[C@@H](C(=O)N[C@@H]2C(=O)N3[C@@H]2SC(C)(C)[C@@H]3C(=O)O)c2ccccc2)C(=O)C1=O [PIPERACILLIN]
MIC50 (Escherichia coli [10]): 50 µg/mL (≈ 96.6 µM) | MIC70 (Escherichia coli [10]): 200 µg/mL (≈ 386 µM)

CC1=C(C(=O)O)N2C(=O)[C@@H](NC(=O)[C@H](N)c3ccccc3)[C@H]2SC1 [CEPHALEXIN ANHYDROUS]
MIC50 (Escherichia coli [10]): 25 µg/mL (≈ 72 µM) | MIC70 (Escherichia coli [10]): 100 µg/mL (≈ 288 µM)

CC1(C)S[C@@H]2[C@H](/N=C/N3CCCCCC3)C(=O)N2[C@H]1C(=O)O [AMDINOCILLIN]
MIC50 (Escherichia coli [10]): 3.13 µg/mL (≈ 9.62 µM) | MIC70 (Escherichia coli [10]): 12.5 µg/mL (≈ 38.4 µM)

CC1(C)S[C@@H]2[C@H](/N=C/N3CCCCCC3)C(=O)N2[C@H]1C(=O)O.CC1(C)[C@H](C(=O)O)N2C(=O)C[C@H]2S1(=O)=O
MIC50 (Escherichia coli [10]): 0.1 µg/mL | MIC70 (Escherichia coli [10]): 0.39 µg/mL

CC1(C)[C@H](C(=O)O)N2C(=O)C[C@H]2S1(=O)=O.CCN1CCN(C(=O)N[C@@H](C(=O)N[C@@H]2C(=O)N3[C@@H]2SC(C)(C)[C@@H]3C(=O)O)c2ccccc2)C(=O)C1=O
MIC50 (Escherichia coli [10]): 12.5 µg/mL | MIC70 (Escherichia coli [10]): 25 µg/mL

CC1(C)S[C@@H]2[C@H](NC(=O)C(N)c3ccccc3)C(=O)N2[C@H]1C(=O)O.C[C@]1(Cn2cc([Si](C)(C)C)nn2)[C@H](C(=O)[O-])C2C(=O)CC2S1(=O)=O.[Na+] (stereo not given in full)
MIC (Escherichia coli [3]): 100 µg/mL | MIC (Escherichia coli [4]): 50 µg/mL | MIC (Proteus mirabilis [5]): 25 µg/mL | MIC (Proteus vulgaris [6]): 1.56 µg/mL | MIC (Serratia marcescens [7]): 100 µg/mL | MIC (Staphylococcus aureus [8]): 0.39 µg/mL | MIC (Staphylococcus aureus [9]): 0.78 µg/mL

CC1(C)S[C@@H]2[C@H](NC(=O)C(N)c3ccccc3)C(=O)N2[C@H]1C(=O)O.COC(=O)c1cnnn1C[C@@]1(C)[C@H](C(=O)[O-])C2C(=O)CC2S1(=O)=O.[Na+] (stereo not given in full)
MIC (Escherichia coli [3]): 6.25 µg/mL | MIC (Escherichia coli [4]): 6.25 µg/mL | MIC (Proteus mirabilis [5]): 0.78 µg/mL | MIC (Proteus vulgaris [6]): 0.39 µg/mL | MIC (Serratia marcescens [7]): 25 µg/mL | MIC (Staphylococcus aureus [8]): 0.2 µg/mL | MIC (Staphylococcus aureus [9]): 0.2 µg/mL

CC1(C)S[C@@H]2[C@H](NC(=O)[C@H](N)c3ccccc3)C(=O)N2[C@H]1C(=O)O.CC1(C)[C@H](C(=O)O)N2C(=O)C[C@H]2S1(=O)=O
MIC50 (Escherichia coli [10]): 12.5 µg/mL | MIC70 (Escherichia coli [10]): 100 µg/mL | MIC (Escherichia coli [3]): 6.25 µg/mL | MIC (Escherichia coli [4]): 0.78 µg/mL | MIC (Proteus mirabilis [5]): 6.25 µg/mL | MIC (Proteus vulgaris [6]): 1.56 µg/mL | MIC (Serratia marcescens [7]): 3.13 µg/mL | MIC (Staphylococcus aureus [8]): 0.2 µg/mL | MIC (Staphylococcus aureus [9]): 0.2 µg/mL

CC1(C)S[C@@H]2[C@H](NC(=O)[C@H](N)c3ccccc3)C(=O)N2[C@H]1C(=O)O [AMPICILLIN]
MIC (Escherichia coli [11]): 200 µg/mL (≈ 572 µM) | MIC (Escherichia coli [12]): 400 µg/mL (≈ 1140 µM) | MIC50 (Escherichia coli [10]): 400 µg/mL (≈ 1140 µM) | MIC70 (Escherichia coli [10]): >400 µg/mL | MIC (Proteus mirabilis [13]): > 400 µg/mL | MIC (Proteus vulgaris [14]): 200 µg/mL (≈ 572 µM) | MIC (Serratia marcescens [15]): 400 µg/mL (≈ 1140 µM) | MIC (Staphylococcus aureus [16]): 25 µg/mL (≈ 71.5 µM) | MIC (Staphylococcus aureus [17]): 25 µg/mL (≈ 71.5 µM)

CC1(C)[C@H](C(=O)O)N2C(=O)C[C@H]2S1(=O)=O [SULBACTAM]
IC50 (Beta-lactamase OXA-1): 22000 nM | IC50 [18]: 1000 nM | IC50 [2]: 800 nM
